Results as given in ChEMBL document CHEMBL1129783, “Synthesis and modeling studies with monocyclic analogues of mycophenolic acid” (J Med Chem, 1996).

Tests used:
L1210 [1] = experiment: Inhibitory activity of compound against L1210 leukemia cells in tissue culture; format: functional, cell-based; conditions: Mus musculus
Procedure, shortened: (§1)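 L1210 leukemia cells in tissue culture were exposed for 48 h to compounds dissolved in DMSO, at up to 100 μM (highest concentration tested). Read-out was growth inhibition, reported as IC50 or as percent inhibition at 100 μM.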

L1210 [2] = experiment: Inhibitory activity of compound against L1210 leukemia cells in tissue culture at 100 uM; format: functional; conditions: Mus musculus; procedure, shortened: as §1
HT-29 [3] = experiment: Inhibitory activity of compound against HT-29 human colon adenocarcinoma cell line; […]; format: functional, cell-based
HT-29 [4] = experiment: Inhibitory activity of compound against HT-29 human colon adenocarcinoma cell line; format: functional, cell-based
A549 = experiment: Inhibitory activity of compound against human A549 lung carcinoma cell line.; format: functional, cell-based
A121 = experiment: Inhibitory activity of compound against human A121 ovarian cell line.; format: functional, cell-based
MCF7 = experiment: Inhibitory activity of compound against human MCF-7 breast adenocarcinoma cell line.; format: functional, cell-based

Row | Structure (SMILES) | IC50 (L1210 [1]) [µM] | IC50 (HT-29 [3]) | other results
1 | COC(=O)c1cc(C)c(OC)c(C/C=C(\C)CCC(=O)O)c1O | > 100 |  | 
2 | COc1c(Cl)cc(C(C)=O)c(O)c1C/C=C(\C)CCC(=O)O |  |  | inhibition at 100 µM (L1210 [2]): 21%
3 | COc1c(C)cc(C(N)=O)c(O)c1C/C=C(\C)CCC(=O)O | > 100 |  | 
4 | COC(=O)c1ccc(OC)c(C/C=C(\C)CCC(=O)O)c1O | > 100 | Not Active | 
5 | COc1c(C)cc(C(C)=O)c(O)c1C/C=C(\C)CCC(=O)O | > 100 |  | 
6 | COc1c(C)c2c(c(O)c1C/C=C(\C)CCC(=O)O)C(=O)OC2 [MYCOPHENOLIC ACID] | < 0.2 |  | IC50 (HT-29 [4]): 0.4 µM
7 | COC(=O)c1cc(Cl)c(OC)c(C/C=C(\C)CCC(=O)O)c1O | 61 |  | 
8 | COc1ccc(C(C)=O)c(O)c1C/C=C(\C)CCC(=O)O | > 100 | Not Active | IC50 (A549): > 32.5 µM; IC50 (A121): > 32.5 µM; IC50 (MCF7): > 32.5 µM
9 | COc1ccc(C(N)=O)c(O)c1C/C=C(\C)CCC(=O)O | > 100 | Not Active | 
10 | COc1c(Cl)cc(C(N)=O)c(O)c1C/C=C(\C)CCC(=O)O | > 100 |  | 
